Laboratory results taken from ChEMBL document CHEMBL4118021, “Studies of TAK1-centered polypharmacology with novel covalent TAK1 inhibitors” (Bioorg Med Chem, 2017).
Calls of active or inactive are those of the source. The rule behind the calls is not given here.

What was measured:
[1] = biological target: Receptor-type tyrosine-protein kinase FLT3 (Homo sapiens) (UniProt P36888); assay: Inhibition of human FLT3 (592 to 969 residues) expressed in bacterial expression system assessed as enzyme activity at 1 uM by KINOMEScan assay relative to control; set-up: scale not given: the % may be the effect or the level left
Method in brief: (§1)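 In vitro ATP-site competition binding assay across a panel of 456 kinases, with compound tested at 1 and 10 μM.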

[2] = biological target: T1, Serine/threonine-protein kinase D2 (Homo sapiens) (UniProt Q9BZL6); assay: Inhibition of human PRKD2 (519 to 838 residues) expressed in bacterial expression system assessed as enzyme activity at 1 uM by KINOMEScan assay relative to control; set-up: scale not given: the % may be the effect or the level left; method in brief: as §1
T1 sequence (whole entry): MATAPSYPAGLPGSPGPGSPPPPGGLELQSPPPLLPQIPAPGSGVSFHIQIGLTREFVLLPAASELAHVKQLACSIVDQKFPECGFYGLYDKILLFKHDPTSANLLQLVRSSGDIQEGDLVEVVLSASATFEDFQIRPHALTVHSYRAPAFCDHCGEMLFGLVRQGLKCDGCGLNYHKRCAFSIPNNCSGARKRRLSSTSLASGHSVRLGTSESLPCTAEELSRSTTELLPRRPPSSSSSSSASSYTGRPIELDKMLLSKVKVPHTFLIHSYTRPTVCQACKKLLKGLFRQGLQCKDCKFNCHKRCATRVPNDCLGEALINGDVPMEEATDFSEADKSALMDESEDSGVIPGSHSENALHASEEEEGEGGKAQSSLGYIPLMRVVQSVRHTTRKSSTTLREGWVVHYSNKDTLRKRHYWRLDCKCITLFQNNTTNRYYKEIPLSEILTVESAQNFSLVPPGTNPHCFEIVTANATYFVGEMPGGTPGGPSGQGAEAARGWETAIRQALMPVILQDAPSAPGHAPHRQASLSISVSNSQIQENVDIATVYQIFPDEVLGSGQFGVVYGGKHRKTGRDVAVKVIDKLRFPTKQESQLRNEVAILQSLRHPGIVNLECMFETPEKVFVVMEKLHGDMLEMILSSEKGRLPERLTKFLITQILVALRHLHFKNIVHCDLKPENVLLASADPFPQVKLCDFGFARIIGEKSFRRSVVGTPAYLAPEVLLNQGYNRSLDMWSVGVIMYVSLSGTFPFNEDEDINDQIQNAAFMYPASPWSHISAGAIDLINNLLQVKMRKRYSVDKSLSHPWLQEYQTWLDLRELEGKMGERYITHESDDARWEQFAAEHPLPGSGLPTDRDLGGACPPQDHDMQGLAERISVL

[3] = biological target: T2, Dual specificity mitogen-activated protein kinase kinase 4 (Homo sapiens) (UniProt P45985); assay: Inhibition of human MEK4 (84 to 399 residues) expressed in mammalian expression system assessed as enzyme activity at 10 uM by KINOMEScan assay relative to control; set-up: scale not given: the % may be the effect or the level left; method in brief: as §1
T2 sequence (whole entry): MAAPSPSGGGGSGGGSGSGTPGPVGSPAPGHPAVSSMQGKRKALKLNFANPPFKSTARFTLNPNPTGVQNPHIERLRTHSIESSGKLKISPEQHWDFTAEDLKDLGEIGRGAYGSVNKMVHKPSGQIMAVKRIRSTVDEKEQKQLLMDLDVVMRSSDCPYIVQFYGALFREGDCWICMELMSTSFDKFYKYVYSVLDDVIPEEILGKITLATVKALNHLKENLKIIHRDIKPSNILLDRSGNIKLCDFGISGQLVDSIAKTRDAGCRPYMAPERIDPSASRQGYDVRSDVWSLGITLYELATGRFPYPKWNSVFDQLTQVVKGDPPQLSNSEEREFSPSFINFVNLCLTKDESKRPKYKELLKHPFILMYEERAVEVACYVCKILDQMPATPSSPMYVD

[4] = biological target: Platelet-derived growth factor receptor alpha (Homo sapiens) (UniProt P16234); assay: Inhibition of human PDGFRA (575 to 1002 residues) expressed in mammalian expression system assessed as enzyme activity at 10 uM by KINOMEScan assay relative to control; set-up: scale not given: the % may be the effect or the level left; method in brief: as §1
[5] = biological target: Proteasome activator complex subunit 1 (Homo sapiens) (UniProt Q06323); assay: Binding affinity to PSME1 in human NCI-H23 cells at 1 uM by mass spectrometry based pull down assay; format: cell-based
NCI-H23 = assay: Binding affinity to PSMA3 in human NCI-H23 cells at 1 uM by mass spectrometry based pull down assay; format: cell-based
[6] = biological target: T3, 80S Ribosome (Homo sapiens) (UniProt P08865+P42677+P62753+P15880+P23396+P61247+P62701+P22090+P46782+P62081+P62241+P46781+P46783+P62280+P25398+P62277+P62263+P62841+P62244+P62249+P08708+P62269+P39019+P60866+P63220+P62266+P62847+P62851+P62854+P62979+P62857+P62273+P62861+P39023+P36578+P46777+Q02878+P18124+P62424+P62917+P32969+P27635+P62906+P62913+P30050+P26373+P40429+P50914+P61313+P18621+Q07020+Q02543+P84098+P46778+P35268+P62829+P62750+P83731+P61254+P61353+P46776+P46779+P47914+P62888+P62899+P62910+P49207+P42766+P18077+Q9Y3U8+P83881+P61927+P61513+P63173+P62891+P62945+P05388+P05386); assay: Binding affinity to RPS11 in human NCI-H23 cells at 1 uM by mass spectrometry based pull down assay; format: cell-based
[7] = biological target: T3, 80S Ribosome (Homo sapiens); assay: Binding affinity to RPL27 in human NCI-H358 cells at 1 uM by mass spectrometry based pull down assay; format: cell-based
[8] = biological target: Calcyclin-binding protein (Homo sapiens) (UniProt Q9HB71); assay: Binding affinity to CACYBP in human NCI-H358 cells at 1 uM by mass spectrometry based pull down assay; format: cell-based
[9] = biological target: WD repeat and HMG-box DNA-binding protein 1 (Homo sapiens) (UniProt O75717); assay: Binding affinity to WDHD1 in human NCI-H358 cells at 1 uM by mass spectrometry based pull down assay; format: cell-based
[10] = biological target: Glutamate--cysteine ligase catalytic subunit (Homo sapiens) (UniProt P48506); assay: Binding affinity to GCLC in human NCI-H358 cells at 1 uM by mass spectrometry based pull down assay; format: cell-based
[11] = biological target: Cyclin-dependent kinase 4 (Homo sapiens) (UniProt P11802); assay: Binding affinity to CDK4 in human NCI-H358 cells at 1 uM by mass spectrometry based pull down assay; format: cell-based
[12] = biological target: T3, 80S Ribosome (Homo sapiens); assay: Binding affinity to RPL10A in human NCI-H358 cells at 1 uM by mass spectrometry based pull down assay; format: cell-based
[13] = biological target: 6-phosphogluconate dehydrogenase, decarboxylating (Homo sapiens) (UniProt P52209); assay: Binding affinity to PGD in human NCI-H358 cells at 1 uM by mass spectrometry based pull down assay
Chain of 6-phosphogluconate dehydrogenase, decarboxylating (Homo sapiens) (P52209 whole entry, looked up): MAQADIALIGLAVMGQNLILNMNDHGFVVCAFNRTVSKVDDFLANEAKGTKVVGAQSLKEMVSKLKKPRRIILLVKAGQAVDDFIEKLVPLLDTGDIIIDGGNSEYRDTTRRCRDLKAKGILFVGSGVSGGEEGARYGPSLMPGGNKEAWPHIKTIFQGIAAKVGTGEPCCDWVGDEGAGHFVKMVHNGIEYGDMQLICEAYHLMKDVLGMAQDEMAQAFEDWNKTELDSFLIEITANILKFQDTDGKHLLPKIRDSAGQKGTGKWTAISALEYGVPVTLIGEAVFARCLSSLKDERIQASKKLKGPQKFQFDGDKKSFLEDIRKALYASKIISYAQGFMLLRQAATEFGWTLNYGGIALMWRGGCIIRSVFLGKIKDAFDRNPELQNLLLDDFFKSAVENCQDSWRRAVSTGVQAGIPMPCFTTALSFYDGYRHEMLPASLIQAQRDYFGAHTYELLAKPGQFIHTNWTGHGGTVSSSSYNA

Chain of Cyclin-dependent kinase 4 (Homo sapiens) (P11802 whole entry): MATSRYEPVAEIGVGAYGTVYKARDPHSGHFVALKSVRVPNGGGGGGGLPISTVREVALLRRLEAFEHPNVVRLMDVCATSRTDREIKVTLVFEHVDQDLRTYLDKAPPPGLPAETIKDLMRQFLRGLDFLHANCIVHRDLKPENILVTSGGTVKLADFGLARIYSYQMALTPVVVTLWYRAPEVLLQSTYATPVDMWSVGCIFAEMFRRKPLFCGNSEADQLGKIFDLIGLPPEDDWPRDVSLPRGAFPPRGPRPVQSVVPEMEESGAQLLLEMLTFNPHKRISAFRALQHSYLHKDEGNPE
Chain of Calcyclin-binding protein (Homo sapiens) (Q9HB71 whole entry): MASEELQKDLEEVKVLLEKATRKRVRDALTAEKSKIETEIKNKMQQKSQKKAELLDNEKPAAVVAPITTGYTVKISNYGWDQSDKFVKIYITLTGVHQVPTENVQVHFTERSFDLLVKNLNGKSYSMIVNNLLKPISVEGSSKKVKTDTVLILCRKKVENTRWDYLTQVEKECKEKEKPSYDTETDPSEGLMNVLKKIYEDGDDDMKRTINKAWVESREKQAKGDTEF
Chain of Receptor-type tyrosine-protein kinase FLT3 (Homo sapiens) (P36888 whole entry, the tested form may be a part): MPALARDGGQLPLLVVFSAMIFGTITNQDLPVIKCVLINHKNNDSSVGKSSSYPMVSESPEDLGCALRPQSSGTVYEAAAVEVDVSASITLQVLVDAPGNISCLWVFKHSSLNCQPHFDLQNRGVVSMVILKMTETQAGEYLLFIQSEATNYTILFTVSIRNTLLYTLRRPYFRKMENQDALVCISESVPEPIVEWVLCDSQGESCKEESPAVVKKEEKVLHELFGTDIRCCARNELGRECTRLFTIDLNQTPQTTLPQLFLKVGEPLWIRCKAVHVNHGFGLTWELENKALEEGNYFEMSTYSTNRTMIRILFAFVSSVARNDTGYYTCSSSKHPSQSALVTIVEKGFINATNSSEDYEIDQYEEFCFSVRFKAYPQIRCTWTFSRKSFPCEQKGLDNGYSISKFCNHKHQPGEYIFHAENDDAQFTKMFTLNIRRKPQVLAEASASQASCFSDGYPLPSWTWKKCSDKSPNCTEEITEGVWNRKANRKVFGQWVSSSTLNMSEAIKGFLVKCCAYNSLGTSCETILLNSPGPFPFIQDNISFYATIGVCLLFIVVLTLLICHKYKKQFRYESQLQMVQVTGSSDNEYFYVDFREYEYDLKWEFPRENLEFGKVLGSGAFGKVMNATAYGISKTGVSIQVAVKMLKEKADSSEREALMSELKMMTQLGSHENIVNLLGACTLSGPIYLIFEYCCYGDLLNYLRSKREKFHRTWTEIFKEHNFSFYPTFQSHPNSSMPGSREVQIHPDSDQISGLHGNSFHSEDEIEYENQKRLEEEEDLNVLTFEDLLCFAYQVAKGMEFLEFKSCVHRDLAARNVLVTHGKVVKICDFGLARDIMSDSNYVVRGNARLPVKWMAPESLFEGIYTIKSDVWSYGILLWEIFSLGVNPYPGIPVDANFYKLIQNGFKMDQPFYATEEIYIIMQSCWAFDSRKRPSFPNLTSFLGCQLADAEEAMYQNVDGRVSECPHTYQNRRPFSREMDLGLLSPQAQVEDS
Chain of Platelet-derived growth factor receptor alpha (Homo sapiens) (P16234 whole entry, the tested form may be a part): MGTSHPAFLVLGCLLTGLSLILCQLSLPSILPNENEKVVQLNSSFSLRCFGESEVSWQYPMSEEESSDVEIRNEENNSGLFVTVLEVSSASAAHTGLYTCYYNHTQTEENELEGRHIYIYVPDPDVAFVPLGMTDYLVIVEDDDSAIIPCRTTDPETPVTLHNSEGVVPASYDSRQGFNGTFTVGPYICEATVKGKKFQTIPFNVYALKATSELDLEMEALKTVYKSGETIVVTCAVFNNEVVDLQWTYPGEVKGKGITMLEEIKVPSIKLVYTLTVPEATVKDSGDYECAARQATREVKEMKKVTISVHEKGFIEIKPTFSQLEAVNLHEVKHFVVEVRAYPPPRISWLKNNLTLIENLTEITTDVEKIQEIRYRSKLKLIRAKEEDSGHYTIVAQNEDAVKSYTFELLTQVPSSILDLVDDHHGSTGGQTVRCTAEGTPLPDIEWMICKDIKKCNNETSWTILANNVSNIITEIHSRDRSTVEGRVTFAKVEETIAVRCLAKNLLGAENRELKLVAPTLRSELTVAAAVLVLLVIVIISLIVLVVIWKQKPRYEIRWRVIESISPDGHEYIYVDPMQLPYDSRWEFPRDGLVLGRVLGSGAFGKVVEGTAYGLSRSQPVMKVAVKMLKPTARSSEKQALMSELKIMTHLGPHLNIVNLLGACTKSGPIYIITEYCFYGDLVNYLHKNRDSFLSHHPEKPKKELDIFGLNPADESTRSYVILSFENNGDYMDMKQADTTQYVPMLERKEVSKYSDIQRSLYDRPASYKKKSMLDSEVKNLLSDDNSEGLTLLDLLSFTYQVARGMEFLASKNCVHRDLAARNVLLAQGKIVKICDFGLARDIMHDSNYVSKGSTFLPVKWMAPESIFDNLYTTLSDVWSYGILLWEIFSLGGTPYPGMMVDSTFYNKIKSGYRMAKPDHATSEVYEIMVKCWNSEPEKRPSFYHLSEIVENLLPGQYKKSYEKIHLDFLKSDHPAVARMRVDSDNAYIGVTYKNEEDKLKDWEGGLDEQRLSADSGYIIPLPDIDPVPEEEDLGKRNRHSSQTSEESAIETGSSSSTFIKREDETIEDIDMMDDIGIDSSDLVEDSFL
Chain of Proteasome activator complex subunit 1 (Homo sapiens) (Q06323 whole entry, one chain of several): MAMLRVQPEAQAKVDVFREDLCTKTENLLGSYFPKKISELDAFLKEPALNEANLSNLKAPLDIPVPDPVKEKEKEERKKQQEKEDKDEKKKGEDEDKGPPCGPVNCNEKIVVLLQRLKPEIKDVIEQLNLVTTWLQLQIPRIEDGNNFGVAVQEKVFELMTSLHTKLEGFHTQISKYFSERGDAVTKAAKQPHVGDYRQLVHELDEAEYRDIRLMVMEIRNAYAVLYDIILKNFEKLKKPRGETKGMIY
Chain of WD repeat and HMG-box DNA-binding protein 1 (Homo sapiens) (O75717 whole entry): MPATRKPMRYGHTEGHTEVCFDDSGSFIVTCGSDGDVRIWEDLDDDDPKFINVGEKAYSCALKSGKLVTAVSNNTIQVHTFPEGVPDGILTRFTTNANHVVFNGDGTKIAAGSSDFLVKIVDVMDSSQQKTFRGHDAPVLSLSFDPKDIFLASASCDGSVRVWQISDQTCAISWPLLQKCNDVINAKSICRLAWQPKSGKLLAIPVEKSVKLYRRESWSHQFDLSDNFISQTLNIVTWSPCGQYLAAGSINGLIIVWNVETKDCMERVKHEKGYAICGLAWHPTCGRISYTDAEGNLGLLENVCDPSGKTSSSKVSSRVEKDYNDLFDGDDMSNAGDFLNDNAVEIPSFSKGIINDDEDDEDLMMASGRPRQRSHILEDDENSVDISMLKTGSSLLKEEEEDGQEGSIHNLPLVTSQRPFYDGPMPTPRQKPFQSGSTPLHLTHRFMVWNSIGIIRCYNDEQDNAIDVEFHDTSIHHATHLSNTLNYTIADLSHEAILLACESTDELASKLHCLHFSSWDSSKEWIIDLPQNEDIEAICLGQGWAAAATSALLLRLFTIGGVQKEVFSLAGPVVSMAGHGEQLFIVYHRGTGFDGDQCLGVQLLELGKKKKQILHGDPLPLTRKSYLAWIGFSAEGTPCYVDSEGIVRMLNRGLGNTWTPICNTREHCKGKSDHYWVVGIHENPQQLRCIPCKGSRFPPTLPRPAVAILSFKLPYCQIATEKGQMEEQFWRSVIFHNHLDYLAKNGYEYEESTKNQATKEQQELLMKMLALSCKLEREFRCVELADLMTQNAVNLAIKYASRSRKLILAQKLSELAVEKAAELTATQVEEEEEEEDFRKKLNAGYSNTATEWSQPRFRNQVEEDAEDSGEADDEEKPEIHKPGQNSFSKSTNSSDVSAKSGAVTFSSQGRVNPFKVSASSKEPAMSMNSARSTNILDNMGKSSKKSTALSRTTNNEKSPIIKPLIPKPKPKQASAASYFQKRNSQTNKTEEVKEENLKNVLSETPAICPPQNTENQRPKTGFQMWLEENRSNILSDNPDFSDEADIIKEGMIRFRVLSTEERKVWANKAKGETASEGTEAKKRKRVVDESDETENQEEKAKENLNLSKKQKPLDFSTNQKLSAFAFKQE

For COc1cc(O)c2c(c1)/C=C/C[C@H](O)[C@H](O)C(=O)/C=C\C[C@H](C)OC2=O, which Activity [1] is on record?
Its Activity is 4.2%.

What about the Activity [2] of the same compound?
Its Activity is 72%.

And the Activity [3]?
Its Activity is 0.35%.

What about the Activity [4] of the same compound?
Its Activity is 1.4%.

Which results are given for C=CC(=O)Nc1ccccc1Nc1nc(Nc2ccc(N3CCN(CCOCCOCCOCCNC(=O)CCCC[C@@H]4SC[C@@H]5NC(=O)N[C@@H]54)CC3)cc2)ncc1Cl?
Activity [5]: Active; Activity (NCI-H23): Active; Activity [6]: Active; Activity [7]: Active; Activity [8]: Active; Activity [9]: Active; Activity [10]: Active; Activity [11]: Active; Activity [12]: Active; Activity [13]: Active
